From PubChem
Sampled rows, rich in hits. Any-hit rate of the full collection: about 2.3%.
V1aR counter: agonists of human V1a receptor, primary screen, counter-screen for OXTR agonist project, fluorescence, CHO-V1R cells; Fluo-8 calcium fluorescence, agonist mode; 0% DMSO, 100% 3 nM vasopressin; actives 0.25% (n = 320,000); AID 2797, 2010; Vasopressin V1a receptor (Homo sapiens), P37288; activation, % at 3 µM;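 active = activation above the mean activation of all tested compounds plus 3 SD, per screening run, cut at about 20% in these data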;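 note: signal is peak over basal fluorescence ratio across a 100 second FLIPR read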
Target sequence (P37288 whole entry, looked up): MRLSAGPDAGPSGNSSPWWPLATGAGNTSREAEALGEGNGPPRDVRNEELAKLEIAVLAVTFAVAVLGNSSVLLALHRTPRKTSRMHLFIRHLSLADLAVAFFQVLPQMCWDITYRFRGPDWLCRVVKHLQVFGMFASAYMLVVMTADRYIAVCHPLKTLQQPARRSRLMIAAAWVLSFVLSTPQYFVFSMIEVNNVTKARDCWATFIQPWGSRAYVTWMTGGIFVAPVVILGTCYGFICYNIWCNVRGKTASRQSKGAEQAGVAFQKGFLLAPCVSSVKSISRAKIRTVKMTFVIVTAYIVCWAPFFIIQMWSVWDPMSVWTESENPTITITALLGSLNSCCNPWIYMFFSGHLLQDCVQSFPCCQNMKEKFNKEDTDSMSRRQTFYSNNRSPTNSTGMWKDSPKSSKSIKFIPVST
OXTR potentiate: human OXTR potentiators, primary screen, fluorescence, CHO-OTR cells, Fluo-8 calcium; Oxytocin receptor (Homo sapiens), P30559; actives 0.061% (n = 320,000); Fluo-8 calcium fluorescence, potentiator mode; 0% = oxytocin EC15, 100% = EC100; activation, % at 3 µM;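 active = activation above that plate's cutoff, the mean activation of tested compounds plus 3 SD, cut at about 6.6% in these data, passing the limit was not always enough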
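assay system = CHO-OTR cells, human receptor | schedule = compound 6 min at room temperature before oxytocin, 100 s read | detection = Fluo-8 intracellular calcium fluorescence, ex 470-495, em 515-575 nm | evaluation = normalized max/min fluorescence ratio, % activation | control set = EC15 oxytocin alone as 0%, 75 nM oxytocin (EC100) as 100%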
TAAR1 antag: human TAAR1 antagonists, primary screen, Fluo-8 calcium fluorescence, CHO RD-HGA16 cells; Trace amine-associated receptor 1 (Homo sapiens), Q96RJ0; inhibition, % at 3 µM; AID 624466, 2012; antagonist; actives 1.5% (n = 360,000);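 active = inhibition above a per-plate cutoff, the mean inhibition of test compounds on that plate plus 3 SD, cut at about 49% in these data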
Target sequence (Q96RJ0 whole entry, looked up): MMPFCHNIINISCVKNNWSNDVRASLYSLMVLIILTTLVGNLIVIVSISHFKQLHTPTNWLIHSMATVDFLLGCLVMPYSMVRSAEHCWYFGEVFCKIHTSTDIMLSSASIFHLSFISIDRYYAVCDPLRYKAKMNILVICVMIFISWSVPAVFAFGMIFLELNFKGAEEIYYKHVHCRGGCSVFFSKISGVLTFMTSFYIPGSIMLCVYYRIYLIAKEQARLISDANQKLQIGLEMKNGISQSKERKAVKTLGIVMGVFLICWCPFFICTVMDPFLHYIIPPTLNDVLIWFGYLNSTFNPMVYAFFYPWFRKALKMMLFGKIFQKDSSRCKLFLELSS
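Assay system: RD-HGA16 CHO cells with stable hTAAR1 and Gα16 / Reagent: EC80 β-phenethylamine stimulus / Doses: 3 µM, single point / Timing: dye loading 75 min at 37 °C, then 30 min room temperature / Measured by: Fluo-8 intracellular calcium dye fluorescence, real-time kinetic reads / Controls: vehicle wells and EC80 agonist wells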
OXTR agonist: human OXTR agonists, primary screen, fluorescence, CHO-OTR cells, Fluo-8 calcium; AID 2435, 2010; actives 0.32% (n = 320,000); Fluo-8 calcium fluorescence; normalized: DMSO 0%, oxytocin 100%; activation, % at 3 µM; Oxytocin receptor (Homo sapiens), P30559;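 active = activation above the mean of all tested compounds plus 3 SD, cutoff set per screening run, cut at about 20% in these data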;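 note: peak over basal fluorescence ratio from a 100 s FLIPR kinetic read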
TAAR1 ag: human TAAR1 agonists, primary screen, Fluo-8 calcium fluorescence, CHO RD-HGA16 cells; Trace amine-associated receptor 1 (Homo sapiens), Q96RJ0; actives 0.99% (n = 360,000); AID 624467, 2012; vehicle wells 0%, saturating PEA agonist 100%; activation, % at 3 µM;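 active = activation above the mean activation of all test compounds in the run plus 3 SD, cut at about 38% in these data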
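Test system: RD-HGA16 (CHO) cells co-expressing Gα16 and hTAAR1 | Doses: Single dose, 3 µM | Schedule: 17-24 h seeding, 75 min 37 °C dye, 30 min RT | Evaluation: % activation from peak over basal fluorescence ratio, DMSO-to-PEA scaled | Technique: Kinetic Fluo-8 calcium fluorescence | Benchmarks: Low control DMSO, high control PEA (EC100)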
Large screens that a line does not name were inactive.

CCOc1cc(/C=C2\NC(=S)N(c3c(C)n(C)n(-c4ccccc4)c3=O)C2=O)ccc1O	none
O=S(=O)(c1ccccc1)N1CCN(Cc2c(O)ccc3ccccc23)CC1	TAAR1 antag 51.4
CCOC(=O)N1CCN(C2OC(=O)c3ccccc32)CC1 (stereo not drawn)	TAAR1 ag 38
O=C(NCC1CCCCC1)c1cc(S(=O)(=O)N2CCOCC2)ccc1F	TAAR1 ag 39
CC(=O)Nc1sc(/C(C#N)=C\c2cccc(Cl)c2)nc1-c1ccc(C)cc1	TAAR1 antag 52
COc1cccc(NC(=O)Nc2cccn(Cc3ccccc3)c2=O)c1	none
COc1ccc(-n2nc(C(=O)NCC(=O)N(C)Cc3ccccc3)c3ccccc3c2=O)cc1OC	TAAR1 antag 48.7
CCS(=O)(=O)c1ccc(-c2cccc(NC(=O)COc3ccc(Cl)cc3)c2)nn1	TAAR1 antag 49.2
COC1C(CO)OC(n2c3c(Cl)cccc3c3c4c(c5c6cccc(Cl)c6[nH]c5c32)C(=O)NC4=O)C(O)C1O (stereo not drawn)	none (no result: V1aR counter, OXTR potentiate, OXTR agonist)
O=C1[C@H](Cc2ccccc2)NCCCC[C@@H](c2ccc(Cl)cc2)N1Cc1ccccc1	TAAR1 ag 38.8 (no result: V1aR counter, OXTR potentiate, OXTR agonist)
COc1ccc(NC(=O)c2ccc(COc3ccccc3Br)o2)cc1OC	TAAR1 antag 80
CCN(CC)S(=O)(=O)c1ccc(/C=C/C(=O)Nc2ccc(F)cc2F)cc1	none
CCOc1cc(/C=C2/SC(=S)N(Cc3ccccc3)C2=O)ccc1O	V1aR counter 37, OXTR agonist 26
CCNC(=O)N(C)[C@H]1C[C@H]2c3[nH]c4c(-c5ccccc5)cccc4c3CCN2C(=O)[C@H]1[C@H](C)O	none (no result: V1aR counter, OXTR potentiate, OXTR agonist)
NS(=O)(=O)c1cccc(NC(=O)COC(=O)CN2C(=O)c3ccccc3C2=O)c1	none
Cc1ccc([C@H]2C(C(=O)O)=CC[C@@H](c3ccc(Cl)c(Cl)c3)N2S(=O)(=O)c2ccc(C)cc2)cc1	none
COc1ccc(OCC(=O)Nc2cccc(-c3nc4ccccc4o3)c2)cc1	TAAR1 antag 49
Cc1sc2ncnc(Sc3nnc4sc5ccccc5n34)c2c1C	none (no result: TAAR1 antag, TAAR1 ag)
Cc1cnc(NC(=O)CSc2ccc(Cl)cc2)s1	none
Cc1sc2ncnc(N3CCC(C(=O)Nc4ccc(Cl)c(Cl)c4)CC3)c2c1C	none
CCOc1ccc(N(CC(=O)Nc2ccccc2C(=O)N2CCCC2)S(C)(=O)=O)cc1	none
c1ccc2sc(-n3cc(C4CCCCC4)nn3)nc2c1	none (no result: V1aR counter, OXTR potentiate, OXTR agonist)
Nc1ccccc1SC1CC(=O)N(c2ccc3c(c2)OCCO3)C1=O (stereo not drawn)	none
CN1C(=O)[C@@]2(C3=C(CCCC3=O)OC3=C2C(=O)OC2(CCCCC2)C3)c2ccccc21	none (no result: V1aR counter, OXTR potentiate, OXTR agonist)
COc1ccc(N(C)S(=O)(=O)c2cccc(C(=O)OCC(=O)NCc3ccccc3OC)c2)cc1	TAAR1 antag 56.7
CC1CCC(CN2C(Nc3ccccc3)=NC[C@@H]2Cc2ccccc2)CC1 (stereo partly drawn)	TAAR1 ag 44
O=C(Nc1ccc(CSc2ccccc2)cc1)c1ccccc1	none
CN(CC(=O)Nc1cccc(F)c1)CC(=O)Nc1cccc(S(=O)(=O)N(C)c2ccccc2)c1	TAAR1 antag 62.8 (no result: V1aR counter, OXTR potentiate, OXTR agonist)
CN(C(=O)c1ccc(NC(=O)Cc2ccc([N+](=O)[O-])cc2)cc1)C1CCCC1	V1aR counter 21, OXTR agonist 22, TAAR1 ag 48
CC(C)C(=O)NC(=S)Nc1ccc(S(=O)(=O)Nc2ccccc2)cc1	none
COC(=O)C1=C(C)N(Cc2ccccc2)C(=S)NC1c1cccc(Br)c1 (stereo not drawn)	none (no result: V1aR counter, OXTR potentiate, OXTR agonist)
Nc1ncnc2c1ncn2[C@@H]1O[C@H](COP(=O)(O)OP(=O)(O)OP(=O)(O)O)[C@@H](O)[C@H]1O	V1aR counter 77.5, OXTR agonist 68.6
Cc1ccc(S(=O)(=O)Nc2ccccc2C=NNC(=O)c2ccncc2)cc1	none (no result: V1aR counter, OXTR potentiate, OXTR agonist)
FC(F)(F)c1ccc(Cl)c(CN2CCN(c3ncc(Cc4ccccc4)cn3)CC2)c1	none (no result: V1aR counter, OXTR potentiate, OXTR agonist)
Cc1ccc(-c2cc(C(=O)N3CCN(c4ccc(F)cc4)CC3)c3ccccc3n2)o1	none
O=C1N[C@@H](c2ccccc2)COC(=O)[C@@H](Cc2ccc(F)cc2)C/C=C\C[C@@H]1CC(=O)N(CCO)Cc1ccccc1	V1aR counter 36, TAAR1 antag 77, OXTR agonist 43, TAAR1 ag 39
O=C(CCCC(=O)NN=Cc1ccc(Cl)cc1Cl)NN=Cc1ccc(Cl)cc1Cl	none (no result: V1aR counter, OXTR potentiate, OXTR agonist)
O=C(NCc1ccccn1)Nc1cccc(Cl)c1Cl	none
CCOC(=O)CNS(=O)(=O)c1cc(-c2nnc(Nc3ccc4c(c3)OCO4)c3ccccc23)ccc1C	TAAR1 antag 59
Nc1cccc(N2C(=O)c3cccc4c(N)ccc(c34)C2=O)c1	V1aR counter 47, OXTR agonist 28
COc1cccc(NS(=O)(=O)c2cc(C)sc2C)c1	none
CC(=O)OC1COC(OC2C(O)C(C)OC(OC3C(OC4CCC5(C)C(CCC6(C)C5CC=C5C7CC(C)(C)CCC7(C(=O)O)CCC56C)C4(C)CO)OCC(O)C3O)C2O)C(O)C1OC(C)=O (stereo not drawn)	V1aR counter 115.5, OXTR agonist 91.8 (no result: TAAR1 antag, TAAR1 ag)
CCc1nc2ccc(C(=O)NCc3ccc(OC)cc3)cn2c1N(C)Cc1ccc(OC)cc1	none (no result: V1aR counter, OXTR potentiate, OXTR agonist)
C=CCNC(=O)/C(C#N)=C/c1ccccc1OCc1ccc(C(=O)OC)cc1	TAAR1 antag 49.4
O=C(Nc1ccccc1)c1nc[nH]c1C(=O)NCCCNC(=O)c1[nH]cnc1C(=O)Nc1ccccc1	TAAR1 antag 54
CC(C)n1c(SCC(=O)Nc2nc3c(s2)CCCC3)nc2c1c(=O)n(C)c(=O)n2C	TAAR1 antag 56
O=C(COc1ccccc1)Nc1cccc(-c2ccc(N3CCOCC3)nn2)c1	TAAR1 antag 49.0
Cc1ccc(NC(=O)c2ccc(S(=O)(=O)N3CCOCC3)cc2)cc1	none
CCOC(=O)COc1ccccc1/C=N\NC(=O)c1cc2c(ccc3ccccc32)o1	TAAR1 antag 48.9 (no result: V1aR counter, OXTR potentiate, OXTR agonist)
CC1Sc2ccc(S(=O)(=O)CCC(=O)N3CCN(c4cccc(Cl)c4)CC3)cc2NC1=O (stereo not drawn)	TAAR1 antag 50
COC(=O)c1ccc(CNC(=O)c2ccc(S(=O)(=O)N(C)c3ccccc3OC)cc2)cc1	TAAR1 antag 57
CC(C)CNC(=O)C(=O)Nc1cc2c3c(c1)C(C)C(=O)N3CCC2 (stereo not drawn)	none
COc1ccc(Br)cc1C1CC(=O)N2CN(C)CSC2=C1C#N (stereo not drawn)	TAAR1 ag 46.0
CC(=O)NC(c1ccc(F)c(F)c1)c1nc(-c2cccc(C(=O)O)c2)cs1 (stereo not drawn)	none (no result: V1aR counter, OXTR potentiate, OXTR agonist)
CCOc1ccc(N(CC(=O)NC(C(C)C)C(C)C)S(=O)(=O)c2ccc(OC)c(OC)c2)cc1	none
OCCNC(=S)Nc1cccc(Cl)c1Cl	none
COc1ccc(C2CC(=O)C(c3cccc(OC)c3)=CN2Cc2ccccc2)cc1 (stereo not drawn)	none (no result: V1aR counter, OXTR potentiate, OXTR agonist)
